Bounds are passed on as bounds.

One series concerns the target Phosphodiesterase 6. The series is described as follows: Inhibition of recombinant human PDE6 using [3H]cAMP as substrate by scintillation proximity assay. In kind it is protein assay. The essentials: (§1)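 Scintillation proximity assay with [³H]cAMP as substrate, measuring hydrolysis of cAMP to AMP by recombinant human PDEs 1–11. Ki values are means of at least two experiments.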

Series [1] concerns the target cAMP and cAMP-inhibited cGMP 3',5'-cyclic phosphodiesterase 10A (Homo sapiens, UniProt Q9Y233). The series is described as follows: Inhibition of recombinant human PDE10A using [3H]cAMP as substrate by scintillation proximity assay. In a few lines: as §1
Series [2] is described as follows: Drug uptake in rat brain at 10 mg/kg, po after 6 hrs. The format is ADME, organism-based. On the set-up: dose 10 mg/kg, route oral. The conditions noted are these: read-out: Drug uptake. In a few lines: (§2)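 Rat cassette-accelerated rapid screen, 10 mg/kg oral. Plasma exposure measured over 0–6 h. Brain drug concentration taken at 6 h. Brain/plasma ratio is brain over plasma drug concentration at 6 h.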

The nature of series [3]: AUC (0 to 6 hrs) in rat at 10 mg/kg, po. In kind it is ADME, organism-based. On the set-up: time < 6 hr, dose 10 mg/kg, route oral. The conditions noted are these: plasma. The essentials: as §2

cAMP and cAMP-inhibited cGMP 3',5'-cyclic phosphodiesterase 10A, sequence (Q9Y233 whole entry): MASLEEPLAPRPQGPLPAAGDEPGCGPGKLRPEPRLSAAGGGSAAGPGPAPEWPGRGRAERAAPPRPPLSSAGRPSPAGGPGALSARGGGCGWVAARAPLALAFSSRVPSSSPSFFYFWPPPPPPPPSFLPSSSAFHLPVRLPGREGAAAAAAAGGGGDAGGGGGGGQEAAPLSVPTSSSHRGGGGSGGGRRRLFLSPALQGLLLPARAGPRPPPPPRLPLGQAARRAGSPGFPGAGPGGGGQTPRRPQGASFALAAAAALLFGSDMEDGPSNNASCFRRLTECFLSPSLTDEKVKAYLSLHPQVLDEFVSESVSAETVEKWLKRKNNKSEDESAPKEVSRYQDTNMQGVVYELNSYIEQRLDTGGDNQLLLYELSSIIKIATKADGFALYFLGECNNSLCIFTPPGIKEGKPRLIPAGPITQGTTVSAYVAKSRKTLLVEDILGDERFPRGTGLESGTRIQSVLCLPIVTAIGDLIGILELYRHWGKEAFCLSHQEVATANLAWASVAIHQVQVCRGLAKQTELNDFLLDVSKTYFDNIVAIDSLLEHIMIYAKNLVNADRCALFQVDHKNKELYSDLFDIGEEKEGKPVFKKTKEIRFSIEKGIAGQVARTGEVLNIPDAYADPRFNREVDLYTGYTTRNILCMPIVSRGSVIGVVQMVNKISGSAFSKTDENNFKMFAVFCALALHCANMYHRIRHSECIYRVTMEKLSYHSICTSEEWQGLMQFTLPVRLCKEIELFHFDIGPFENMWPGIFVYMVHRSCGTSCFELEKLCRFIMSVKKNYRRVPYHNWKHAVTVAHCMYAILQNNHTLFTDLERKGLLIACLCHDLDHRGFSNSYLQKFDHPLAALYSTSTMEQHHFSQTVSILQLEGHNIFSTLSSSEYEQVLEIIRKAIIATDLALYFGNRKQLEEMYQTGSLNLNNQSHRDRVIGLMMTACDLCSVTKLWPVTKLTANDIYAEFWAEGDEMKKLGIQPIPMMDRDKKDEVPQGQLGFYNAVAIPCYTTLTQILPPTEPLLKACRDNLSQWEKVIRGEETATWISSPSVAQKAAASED

By Ki is commonly meant the equilibrium dissociation constant of an inhibitor or competing ligand from its target. As for `COc1cc(C)c2nc3[nH]nc(C)c3c(NCC3CCNCC3)c2c1`, the figures for the inhibitory constant (Ki) (at Phosphodiesterase 6; in series [1]) were 14.782 µM and 0.015 µM, respectively. For `COc1cc(C)c2nc3[nH]nc(C)c3c(NCC3CCOCC3)c2c1` the same measures were 0.697 µM and 0.052 µM. Take `COc1cc(C)c2nc3[nH]nc(C)c3c(N3CCC(C(N)=O)CC3)c2c1`: the concentration at 6 h in series [2] was less than 10 ng/g. Moreover, in series [1], the inhibition constant (Ki) came out at 0.003 µM. Take `COc1cc(C)c2nc3[nH]nc(C)c3c(N3CCC(CN)CC3)c2c1`: the Ki in series [1] turned out to be 0.0005 µM. Turning to `COc1cc(C)c2nc3[nH]nc(C)c3c(N3CCOC(CO)C3)c2c1` (racemic), in series [2], the concentration at 6 h was less than 10 ng/g. The Ki in series [1] is 0.0096 µM.

Consider `COc1cc(C)c2nc3[nH]nc(C)c3c(N3CCOCC3)c2c1`, for which the inhibitory constant (Ki) in series [1] is 0.023 µM. `COc1cc(C)c2nc3[nH]nc(C)c3c(NCc3ccncc3)c2c1`: the Ki at Phosphodiesterase 6 turned out to be 0.211 µM; in series [1], 0.0006 µM. Regarding `Cc1n[nH]c2nc3ccc(Cl)cc3c(N3CCNCC3)c12`, in series [1], the Ki was 0.419 µM. The same measure, in the same setting: to `COc1cc(C)c2nc3[nH]nc(C)c3c(NCCC3CCOCC3)c2c1` belongs 0.409 µM. A word on the AUC(0-t): it is the area under the concentration-time curve up to a stated or last time point. A high value points to more exposure. Molecule `Cc1cc(Cl)cc2c(N3CCNCC3)c3c(C)n[nH]c3nc12` returned an exposure AUC(0-t) at 6 h in series [3] of 140 nM·h. In addition, in series [1], the Ki came to 0.035 µM. As for `Cc1n[nH]c2nc3ccccc3c(N3CCNCC3)c12`, the Ki in series [1] was determined as 0.55 µM. For the molecule `COc1cc(C)c2nc3[nH]nc(C)c3c(N3CCC(NC(N)=O)CC3)c2c1`, in series [2], the concentration at 6 h was less than 10 ng/g. For the same molecule, in series [1], the inhibition constant (Ki) was found to be 0.027 µM. `COc1cc(C)c2nc3[nH]nc(C)c3c(N3CCCNCC3)c2c1`: the Ki in series [1] stood at 0.015 µM. With `COc1cc(C)c2nc3[nH]nc(C)c3c(NCC3CCCCO3)c2c1` (stereo not given), the Ki at Phosphodiesterase 6 worked out at 0.843 µM; in series [1], 0.13 µM. On to `COc1cc(C)c2nc3[nH]nc(C)c3c(N3CCCCC3)c2c1`, for which, in series [1], the inhibition constant (Ki) is 0.363 µM. As to `COc1cc(C)c2nc3[nH]nc(C)c3c(N3CCC(O)CC3)c2c1`, in series [2], the concentration at 6 h was less than 10 ng/g. Also, in series [1], the Ki came to 0.014 µM.

Turning to `COc1cc(C)c2nc3[nH]nc(C)c3c(N3CCC(N)CC3)c2c1`, in series [2], the concentration at 6 h was less than 10 ng/g. In addition, the Ki in series [1] worked out at 0.001 µM. Turning to `COc1cc(C)c2nc3[nH]nc(C)c3c(NCc3ccccn3)c2c1`, the Ki at Phosphodiesterase 6 came to 1.811 µM; in series [1], 0.006 µM.

Regarding `COc1cc(C)c2nc3[nH]nc(C)c3c(NCC3CN(C)CCO3)c2c1` (stereo not given), the inhibition constant (Ki) in series [1] turned out to be 0.28 µM.

For the molecule `COc1cc(C)c2nc3[nH]nc(C)c3c(N(C)C3CCOCC3)c2c1`, the Ki on Phosphodiesterase 6 was found to be 7.383 µM; in series [1], 0.041 µM.

Consider `COc1cc(C)c2nc3[nH]nc(C)c3c(N3CCCC(CO)C3)c2c1` (racemic), for which, in series [2], the concentration at 6 h is less than 10 ng/g. Also, the Ki in series [1] is 0.029 µM.

With `COc1cc(C)c2nc3[nH]nc(C)c3c(N3CCSCC3)c2c1`, the Ki in series [1] turned out to be 0.196 µM.

As to `COc1ccc2nc3[nH]nc(C)c3c(N3CCNCC3)c2c1`, the Ki in series [1] was 0.585 µM. `COc1cc(C)c2nc3[nH]nc(C)c3c(NCCc3ccncc3)c2c1`: the Ki on Phosphodiesterase 6 stood at 0.554 µM; in series [1] it was 0.07 µM. Taken in the same sequence, the figures for `COc1cc(C)c2nc3[nH]nc(C)c3c(NCC3CNCCO3)c2c1` (stereo not given) were 13.882 µM and 0.005 µM.

The record behind these values is ChEMBL document CHEMBL1938329, “The discovery of potent, selective, and orally active pyrazoloquinolines as PDE10A inhibitors for the treatment of Schizophrenia” (Bioorg Med Chem Lett, 2012).
